The values below come from ChEMBL document CHEMBL3414478, “Activity of 2-aryl-2-(3-indolyl)acetohydroxamates against drug-resistant cancer cells” (J Med Chem, 2015).

Calls of active or inactive are those of the source. No cut-off for these calls is given here.

For one series, the system named is HeLa. Nature of the series: Antiproliferative activity against human HeLa cells assessed as reduction in cell viability after 48 hrs by MTT assay. It is filed as functional, cell-based. In a few lines:
(§1)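 MTT assay. HeLa and U87 cells were grown in DMEM + 10% FBS, and MCF-7 cells in RPMI + 10% FBS. Cells were seeded at 4 × 10³/well, grown 24 h, then exposed to 0.001–100 μM for 48 h. 0.1% DMSO was the negative control and 1 μM PAO the positive control. Quadruplicate wells, ≥2 repeats.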

The test system of another series is MCF7. Nature of the series: Antiproliferative activity against human MCF7 cells assessed as reduction in cell viability after 48 hrs by MTT assay. It is filed as functional, cell-based. The following applies: MCF7, 48 h. In a few lines: as §1
A general note: Tetrazolium assays rely on reduction of a dye to a coloured formazan, in cell work by metabolically active cells.

Series [1] in a line: Cytotoxicity against human NHLF cells assessed as cell growth after 48 hrs by MTT assay. It is filed as cell-based. The method, boiled down: (§2)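 Normal fibroblasts (NHDF, NHLF) were grown in FGM-2 medium at 37 °C, 5% CO2, seeded at 4 × 10³/well and grown 24 h. Controls were 0.1% DMSO and 1 μM PAO. Quadruplicate wells, repeated at least twice.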
For a further series, the system named is NHDF. Nature of the series: Cytotoxicity against human NHDF cells assessed as cell growth after 48 hrs by MTT assay. It is filed as cell-based. In a few lines:
as §2

The nature of series [2]: Antiproliferative activity against human GBM 031810 cells assessed as reduction in cell viability after 48 hrs by MTT assay. It is filed as functional. The following applies: GBM 031810, 48 h. In a few lines: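 Patient-derived glioblastoma neurosphere culture GBM 031810, kept in Neurobasal medium with B27, Glutamax, FGF-2 (20 ng/ml), EGF (20 ng/ml) and heparin; growth factors renewed twice weekly. GI50 is the average ± SD of three determinations.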

Series [3] can be described thus: Antiproliferative activity against human U373 cells assessed as global growth ratio measured as cell growth at 25 uM after 24 hrs by Quantitative videomicroscopy relative to untreated control. In kind it is functional, U-373MG ATCC. The following applies: in the assay text read “after 72 hrs” for “after 24 hrs”. In a few lines: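 U373 cells were grown in RPMI + 10% heat-inactivated FBS and followed by computer-assisted phase-contrast videomicroscopy with 25 μM compound. The global growth ratio is the mean cell count per image at 24, 48 or 72 h divided by the count at 0 h, then normalised to the same ratio in the untreated control.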

The test system of series [4] is U-87MG ATCC. Nature of the series: Redifferentiation of human U87 cells assessed as nonmalignant state resembling reactive astrocyte/phenotype at 7 uM after 3 days. The following applies: in the assay text read “33 days” for “3 days”. It is filed as functional, cell-based. In a few lines:
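U87 cells were plated at 5 × 10⁴/well in DMEM/10% FBS. Next day they were re-fed and dosed at final concentrations between 15 and 5 μM, with medium not replaced afterwards. Morphology was followed for several weeks (33-day treatment shown at 7 μM) against untreated cells.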

Another series deals with A549. Nature of the series: Antiproliferative activity against human A549 cells assessed as reduction in cell viability up to 100 uM after 48 hrs by MTT assay. In kind it is functional, cell-based. The method, boiled down:
(§3)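 Cells (U87 in DMEM, A549 in RPMI with 10% heat-inactivated FBS) were seeded at 4 × 10³/well, grown 24 h, then exposed to 0.001–100 μM compound (DMSO stocks) for 48 h at 37 °C, 5% CO₂. Quadruplicates, repeated at least twice; 0.1% DMSO negative control, 1 μM PAO positive control.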

Series [5] has as its system U-87MG ATCC. Nature of the series: Antiproliferative activity against human U87 cells assessed as reduction in cell viability up to 100 uM after 48 hrs by MTT assay. It is filed as functional, cell-based. The method, boiled down: as §3
The nature of series [6]: Antiproliferative activity against human U87 cells assessed as reduction in cell viability after 48 hrs by MTT assay. In kind it is functional, U-87MG ATCC. The following applies: U-87 MG. The method, boiled down:
as §1

For orientation: IC50 means the point on the concentration scale where inhibition reaches its midpoint. In the case of `Cn1c(-c2ccc3ccccc3c2)c(C(C(=O)NO)c2ccccc2)c2ccccc21` (centres undefined), the values for the IC50 in the series with HeLa and in the series with MCF7 were 19.7 µM and 10 µM, respectively.

In the case of `COc1ccc(C(C(=O)NO)c2c(-c3ccc4ccccc4c3)[nH]c3ccccc23)cc1OC` (centres undefined), the IC50 in the series on HeLa amounted to 26.9 µM; in the series with MCF7 it was 2.4 µM.

As for `Cc1[nH]c2ccccc2c1C(C(=O)NO)c1ccccc1` (centres undefined), the IC50 with HeLa and in the series on MCF7 was greater than 50 µM throughout.

For the compound `Cc1cccc(C(C(=O)NO)c2c(-c3ccc4ccccc4c3)[nH]c3ccccc23)c1` (centres undefined), the half-inhibitory concentration (IC50) in the series with HeLa came out at 6.9 µM; with MCF7 it was 7.4 µM.

As for `O=C(NO)C(c1ccccc1)c1c(-c2ccccc2)[nH]c2ccccc12` (centres undefined), the figures for the IC50 in the series with HeLa and with MCF7 were 23 µM and 31 µM, respectively.

For the compound `Cn1c(-c2ccc3ccccc3c2)c(C(C(=O)NO)c2cccc(F)c2)c2ccccc21` (centres undefined), the figures for the IC50 in the series on HeLa and in the series on MCF7 were 36.8 µM and 25.7 µM, respectively.

In the case of `CCC(C)n1c(-c2ccc3ccccc3c2)c(C(C(=O)NO)c2ccccc2)c2ccccc21` (centres undefined), the concentration for half-maximal inhibition (IC50) in the series with HeLa is 9.8 µM; in the series on MCF7, 9.3 µM.

In the case of `N#CC(c1ccccc1)c1c(-c2ccc3ccccc3c2)[nH]c2ccccc12` (centres undefined), the IC50 in the series on HeLa was 17.4 µM; in the series with MCF7, 20.6 µM.

Usually GI50 stands for the concentration at which growth is held to half of that of the control. As for `CN(C)c1ccc(C(C(=O)NO)c2c(-c3ccc4ccccc4c3)[nH]c3ccccc23)cc1` (centres undefined), the Activity entry (in series [1]; with NHDF) was “Non-toxic” throughout. Also, the IC50 with HeLa stood at 0.6 µM; with MCF7, 1.1 µM. Moreover, the GI50 in [2] was determined as 5.6 µM.

Turning to `CCCCn1c(-c2ccc3ccccc3c2)c(C(C(=O)NO)c2ccc(C(C)C)cc2)c2ccccc21` (centres undefined), the IC50 was 6.6 µM with HeLa and 7.7 µM with MCF7.

As to `O=C(NO)C(c1ccccc1)c1c(-c2ccc3ccccc3c2)[nH]c2ccccc12` (centres undefined), the Activity result is listed as “Non-toxic” in series [1], “Non-toxic” in the series with NHDF and 30% in series [3]. The IC50 with HeLa amounted to 3.6 µM; in the series on MCF7 it was 3.4 µM. Besides, the concentration for 50% growth inhibition (GI50) in series [2] stood at 0.8 µM. Moreover, in the series with U-87MG ATCC [4], the result was Active.

In the case of `O=C(NO)C(c1ccccc1)c1c(-c2cccc3ccccc23)[nH]c2ccccc12` (centres undefined), the IC50 with HeLa turned out to be 25.7 µM; with MCF7 it was 32 µM.

`Cc1ccc(C(C(=O)NO)c2c(-c3ccc4ccccc4c3)[nH]c3ccccc23)cc1C` (centres undefined): the IC50 in the series with HeLa worked out at 2.7 µM; with MCF7, 2.5 µM.

`O=C(NO)C(c1cccc(F)c1)c1c(-c2ccc3ccccc3c2)[nH]c2ccccc12` (centres undefined): the results for the IC50 with HeLa and with MCF7 were 32.9 µM and 20.4 µM, respectively.

Regarding `O=C(NO)C(c1ccc(OC(F)(F)F)cc1)c1c(-c2ccc3ccccc3c2)[nH]c2ccccc12` (centres undefined), the IC50 was determined as 27.4 µM with HeLa and 10.2 µM in the series on MCF7.

For the compound `O=C(NO)C(c1ccccc1)c1c(-c2ccc3ccccc3c2)n(Cc2ccccc2)c2ccccc12` (centres undefined), the figures for the IC50 in the series with HeLa and with MCF7 were 5.4 µM and 5.5 µM, respectively.

Turning to `Cc1ccc(C(C(=O)NO)c2c(-c3ccc4ccccc4c3)[nH]c3ccccc23)cc1` (centres undefined), the IC50 was 6.3 µM in the series on HeLa and 4.9 µM in the series on MCF7.

Consider `Cn1nnc2c(C(N)=O)ncn2c1=O` [TEMOZOLOMIDE], for which the GI50 in series [2] was greater than 1000 µM.

Take `Cc1ccc2[nH]c(-c3ccc4ccccc4c3)c(C(C(=O)NO)c3ccccc3)c2c1` (centres undefined): the IC50 with HeLa and in the series with MCF7 was greater than 50 µM throughout.

`O=C(NO)C(c1ccccc1Cl)c1c(-c2ccc3ccccc3c2)[nH]c2ccccc12` (centres undefined): the IC50 with HeLa was 31 µM; in the series with MCF7, 4.9 µM.

As to `CCCCn1c(-c2ccc3ccccc3c2)c(C(C(=O)NO)c2ccccc2)c2ccccc21` (centres undefined), the IC50 with HeLa came out at 5.6 µM; with MCF7 it was 7.8 µM.

On to `COc1cc([C@@H]2c3cc4c(cc3[C@H](O)[C@H]3COC(=O)[C@H]23)OCO4)cc(OC)c1OC`, for which the outcome in the series on A549 and in the series with U-87MG ATCC [5] was inactive.

Turning to `O=C(NO)C(c1ccc([N+](=O)[O-])cc1)c1c(-c2ccccc2)[nH]c2ccccc12` (centres undefined), the IC50 in the series on HeLa and in the series with MCF7 was greater than 50 µM each time.

On to `O=C(NO)C(c1ccccc1Br)c1c(-c2ccc3ccccc3c2)[nH]c2ccccc12` (centres undefined), for which the values for the half-maximal inhibitory concentration (IC50) in the series on HeLa and in the series on MCF7 were 13 µM and 2.7 µM, respectively.

For `O=C(NO)C(c1ccc(F)cc1)c1c(-c2ccc3ccccc3c2)[nH]c2ccccc12` (centres undefined), the IC50 with HeLa came to 18.2 µM; in the series on MCF7 it was 6.3 µM.

With `NC(=O)C(c1ccccc1)c1c(-c2ccc3ccccc3c2)[nH]c2ccccc12` (centres undefined), the IC50 in the series on HeLa is 9.3 µM; in the series with MCF7 it was 11.6 µM.

Regarding `CCOc1ccc(C(C(=O)NO)c2c(-c3ccc4ccccc4c3)[nH]c3ccccc23)cc1` (centres undefined), the IC50 was found to be 17.3 µM in the series on HeLa and 8.5 µM in the series on MCF7.

For the compound `CC(=O)O[C@H]1C(=O)[C@@]2(C)[C@H]([C@H](OC(=O)c3ccccc3)[C@]3(O)C[C@H](OC(=O)[C@H](O)[C@@H](NC(=O)c4ccccc4)c4ccccc4)C(C)=C1C3(C)C)[C@]1(OC(C)=O)CO[C@@H]1C[C@@H]2O`, the result in the series on A549 and in the series on U-87MG ATCC [5] was inactive.

Regarding `CC(C)c1ccc(C(C(=O)NO)c2c(-c3ccc4ccccc4c3)[nH]c3ccccc23)cc1` (centres undefined), the IC50 worked out at 0.68 µM in the series on HeLa and 1.4 µM in the series on MCF7. The GI50 in series [2] came out at 3.4 µM; in [6], 5 µM.

For `O=C(NO)C(c1ccc(Cl)c(Cl)c1)c1c(-c2ccc3ccccc3c2)[nH]c2ccccc12` (centres undefined), the values for the IC50 in the series with HeLa and in the series on MCF7 were 31.7 µM and 12.2 µM, respectively.

As for `Cn1c(-c2ccc3ccccc3c2)c(C(C(=O)NO)c2ccccc2Br)c2ccccc21` (centres undefined), the IC50 is 24 µM in the series on HeLa and 11.2 µM in the series on MCF7.

For the compound `COc1ccc(-c2[nH]c3ccccc3c2C(C(=O)NO)c2ccccc2)cc1` (centres undefined), the IC50 in the series with HeLa and with MCF7 was greater than 50 µM in each case.

Consider `O=C(NO)C(c1ccccc1)c1c(-c2ccccc2[N+](=O)[O-])[nH]c2ccccc12` (centres undefined), for which the IC50 in the series on HeLa and in the series with MCF7 was greater than 50 µM throughout.

Consider `CCN(CC)c1ccc(C(C(=O)NO)c2c(-c3ccc4ccccc4c3)[nH]c3ccccc23)cc1` (centres undefined), for which the IC50 in the series with HeLa was 4.1 µM; in the series with MCF7, 7.9 µM.

With `COc1ccc2[nH]c(-c3ccc4ccccc4c3)c(C(C(=O)NO)c3ccccc3)c2c1` (centres undefined), the IC50 in the series with HeLa and in the series on MCF7 was greater than 50 µM throughout.
